Results reported in ChEMBL document CHEMBL1121388, “Analgesic narcotic antagonists. 2. 8-Alkymorphinan-6-ones” (J Med Chem, 1980).
The source made the active and inactive calls. No cut-off for these calls is given here.

Tests used:
Rattus norvegicus [1] = organism: Rattus norvegicus; assay: Ratio of agonist to that of antagonist activity; format: functional
Rattus norvegicus [2] = assay: The effective dose was measured by using rat tail flick assay after the compound administered intraperitoneally.; format: functional; conditions: ip
Mus musculus [3] = assay: The effective dose was measured by using mouse writhing assay after the compound administered subcutaneously.; format: functional; conditions: sc
How it was run: (§1)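 Analgesia in the mouse writhing test induced by acetic acid, with compound given subcutaneously. Salts were dissolved in distilled H₂O; free bases were dissolved by dropwise 1 N HCl and then diluted.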

Rattus norvegicus [4] = assay: Effective dose was measured by using rat tail flick assay after subcutaneous administration; format: functional; conditions: sc
How it was run: (§2)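 Agonist activity in the rat heat-stimulus tail-flick test. Drug was given subcutaneously and rats were tested 20 min after dosing. Salts were dissolved in distilled H₂O; free bases were dissolved with dropwise 1 N HCl and then diluted. ED₅₀ or inactivity/lethality recorded at the dose indicated.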

Rattus norvegicus [5] = assay: The Effective dose was measured by using rat tail flick assay after the compound administered intraperitoneally at a dose of 25 umol/kg; IA means inactive at the given dose; format: functional, organism-based
Mus musculus [6] = assay: The Effective dose was measured by using mouse writhing assay after the compound administered subcutaneously; IA means inactive; format: functional, organism-based; how it was run: as §1
Mus musculus [7] = assay: The Effective dose was measured by using mouse writhing assay after the compound administered subcutaneously at a dose 27umol/kg; IA means inactive at the given dose; format: functional, organism-based; how it was run: as §1
Rattus norvegicus [8] = assay: The Effective dose was measured by using rat tail flick assay after the compound administered subcutaneously at a dose 27umol/kg; IA means inactive at the given dose; format: functional, organism-based; how it was run: as §2
Rattus norvegicus [9] = assay: The Effective dose was measured by using rat tail flick assay after the compound administered intraperitoneally at a dose of 50 uM/Kg; IA means inactive at the given dose; format: functional, organism-based
Mus musculus [10] = assay: The Effective dose was measured by using mouse writhing assay after the compound administered subcutaneously at a dose of 24 umol/kg; IA means inactive at the given dose; format: functional, organism-based; how it was run: as §1
Mus musculus [11] = assay: The Effective dose was measured by using mouse writhing assay after the compound administered subcutaneously at a dose of 25 umol/kg; IA means inactive at the given dose; format: functional, organism-based; how it was run: as §1

Compound | ED50 (Rattus norvegicus [2]) [µmol/kg] | ED50 (Mus musculus [3]) [µmol/kg] | ED50 (Rattus norvegicus [4]) [µmol/kg] | also measured
COc1ccc2c(c1)C13CCN(CC4CC4)C(C2)[C@@H]1CCC(=O)C3.Cl (some centres not stated) | 14.9 | 0.66 |  | Ratio (Rattus norvegicus [1]): 0.04
C[C@H]1CC(=O)CC23CCN(CC4CCC4)C(Cc4ccc(O)cc42)[C@H]13.Cl (some centres not stated) | 2.79 | 0.29 |  | Ratio (Rattus norvegicus [1]): 0.1
C=CCN1CC[C@]23c4c5ccc(O)c4O[C@H]2[C@@H](O)C=C[C@H]3[C@H]1C5 [NALORPHINE] |  |  |  | Ratio (Rattus norvegicus [1]): 1.42
CC(C)=CCN1CC[C@]2(C)c3cc(O)ccc3C[C@H]1[C@H]2C [(+)-PENTAZOCINE] |  |  |  | Ratio (Rattus norvegicus [1]): 0.36
COc1ccc2c(c1)C13CCN(C)C(C2)[C@@H]1CCC(=O)C3 (some centres not stated) |  | 1.72 | 2.32 | 
COc1ccc2c(c1)C13CCN(CC4CCC4)C(C2)[C@H]1[C@H](C)CC(=O)C3 (some centres not stated) |  | 47 |  | ED50 (Rattus norvegicus [5]): inactive
CCC[C@@H]1CC(=O)CC23CCN(CC4CCC4)C(Cc4ccc(O)cc42)[C@@H]13 (some centres not stated) | 4.5 | > 24 |  | 
C=CCN1CC[C@]23c4c5ccc(O)c4O[C@H]2C(=O)CC[C@@]3(O)[C@H]1C5 [NALOXONE] |  |  |  | ED50 (Mus musculus [6]): inactive
CCC[C@H]1CC(=O)CC23CCN(C)C(Cc4ccc(O)cc42)[C@H]13 (some centres not stated) |  |  |  | ED50 (Mus musculus [7]): inactive; ED50 (Rattus norvegicus [8]): inactive
CCC[C@H]1CC(=O)CC23CCN(CC4CC4)C(Cc4ccc(OC)cc42)[C@H]13 (some centres not stated) |  | 12.4 |  | ED50 (Rattus norvegicus [5]): inactive
C[C@H]1[C@H]2Cc3ccc(O)cc3[C@]1(C)CCN2CC1CC1 [CYCLAZOCINE] | 0.81 | 0.41 |  | Ratio (Rattus norvegicus [1]): 0.5
CC[C@H]1CC(=O)CC23CCN(CC4CC4)C(Cc4ccc(OC)cc42)[C@H]13 (some centres not stated) | > 50 | 4.4 |  | 
CCC[C@H]1CC(=O)CC23CCN(CC4CCC4)C(Cc4ccc(OC)cc42)[C@H]13 (some centres not stated) |  | 34 |  | ED50 (Rattus norvegicus [9]): inactive
C[C@H]1CC(=O)CC23CCN(C)C(Cc4ccc(O)cc42)[C@H]13 (some centres not stated) |  | 2.55 | > 30 | 
CCC[C@@H]1CC(=O)CC23CCN(CC4CCC4)C(Cc4ccc(OC)cc42)[C@@H]13 (some centres not stated) | > 24 |  |  | ED50 (Mus musculus [10]): inactive
CC[C@@H]1CC(=O)CC23CCN(C)C(Cc4ccc(O)cc42)[C@@H]13 (some centres not stated) |  | 2.11 | 2.31 | 
CC[C@H]1CC(=O)CC23CCN(C)C(Cc4ccc(O)cc42)[C@H]13 (some centres not stated) |  | 2.29 | 33 | 
CC[C@@H]1CC(=O)CC23CCN(CC4CC4)C(Cc4ccc(O)cc42)[C@@H]13 (some centres not stated) | 0.88 |  |  | ED50 (Mus musculus [11]): inactive
CCC[C@@H]1CC(=O)CC23CCN(CC4CC4)C(Cc4ccc(O)cc42)[C@@H]13 (some centres not stated) | 3.34 |  |  | ED50 (Mus musculus [10]): inactive
COc1ccc2c(c1)[C@]13CCN(CC4CC4)[C@H](C2)[C@@H]1[C@@H](C)CC(=O)C3 | 4.27 | 0.71 |  | Ratio (Rattus norvegicus [1]): 0.17
CCC[C@H]1CC(=O)CC23CCN(CC4CC4)C(Cc4ccc(O)cc42)[C@H]13 (some centres not stated) | 24.3 |  |  | ED50 (Mus musculus [11]): inactive
CCC[C@H]1CC(=O)CC23CCN(C)C(Cc4ccc(OC)cc42)[C@H]13 (some centres not stated) |  | 15.4 | > 28 | 
COc1ccc2c(c1)C13CCN(C)C(C2)[C@@H]1[C@@H](C)CC(=O)C3 (some centres not stated) |  | 1.34 | 3.57 | 
COc1ccc2c3c1O[C@H]1C(=O)CC[C@H]4[C@@H](C2)N(C)CC[C@]314 [HYDROCODONE] |  |  | 5.2 | 
CN1CCC23CC(=O)CC[C@H]2C1Cc1ccc(O)cc13 (some centres not stated) |  | 0.52 | 70 | 
C[C@@H]1CC(=O)CC23CCN(CC4CC4)C(Cc4ccc(O)cc42)[C@@H]13 (some centres not stated) | 0.89 |  |  | ED50 (Mus musculus [11]): inactive
